# Assay results pooled from the literature.
# Lines come from different studies, so protocols differ.
# XDH: Xanthine dehydrogenase/oxidase (XDH, Bos taurus, UniProt P80457)
# SIRT1: NAD-dependent protein deacetylase sirtuin-1 (SIRT1, Homo sapiens, UniProt Q96EB6)
# SPHK2: Sphingosine kinase 2 (SPHK2, Homo sapiens, UniProt Q9NRA0)
# SLC7A5: Large neutral amino acids transporter small subunit 1 (SLC7A5, Homo sapiens, UniProt Q01650)
SMILES,target,test,setting,inhibition [%]
OCCc1ccc(O)cc1,XDH,"enzyme activity, inhibitor, absorbance",200 µg/mL,21.2
CCCC(=S)NCCCC[C@H](NS(C)(=O)=O)C(=O)N[C@H](C)C(=O)N[C@@H](CCCNC(=N)N)C(N)=O,SIRT1,"enzyme activity, inhibitor",10 µM,14
O=C(O)c1ccc(O)c(O)c1,XDH,"enzyme activity, inhibitor, absorbance",200 µg/mL,20.8
CCCCCC1CC(=O)c2cc(Br)cc(Br)c2O1 (stereo not drawn),SIRT1,"enzyme activity, inhibitor, fluorescence",200 µM,0.6
O=C(O)c1ccc(O)cc1,XDH,"enzyme activity, inhibitor, absorbance",200 µg/mL,17.9
O=c1cc(-c2ccccc2)oc2c(Br)cc(Cl)cc12,SIRT1,"enzyme activity, inhibitor, fluorescence",200 µM,3.1
O=C(CSc1nc2nccnc2c(=O)n1CCc1ccccc1)Nc1ccccc1,SPHK2,"enzyme activity, inhibitor",10 µM,< 20
O=C(NC1CCC1)[C@H](Cc1c[nH]c2ccccc12)NC(=O)[C@H](CCCCNC(=S)NCCn1nn[nH]c1=O)NS(=O)(=O)c1cccc(F)c1,SIRT1,"enzyme activity, inhibitor",10 µM,17
O=Cc1ccc(O)cc1,XDH,"enzyme activity, inhibitor, absorbance",200 µg/mL,6.5
NC(CNC(=O)c1ccccc1)C(=O)O (stereo not drawn),SLC7A5,"transporter uptake, inhibitor, radiometric",200 µM,4.6
N=C(N)N1CCC[C@H]1c1nc(-c2ccc(CCC3CCCCC3)c(C(F)(F)F)c2)no1,SPHK2,"enzyme activity, inhibitor, radiometric",0.3 µM,71
CCCCCCCCCCCCCC(=O)NCCCC[C@H](NS(C)(=O)=O)C(=O)N[C@H](C)C(=O)N[C@@H](CCCNC(=N)N)C(N)=O,SIRT1,"enzyme activity, inhibitor",10 µM,23
CCCCCC1CC(=O)c2cccc(Br)c2O1 (stereo not drawn),SIRT1,"enzyme activity, inhibitor, fluorescence",200 µM,7.1
CCCc1ccc(CCc2ccc(-c3noc([C@@H]4CCCN4C(=N)N)n3)cc2C(F)(F)F)cc1,SPHK2,"enzyme activity, inhibitor, radiometric",0.3 µM,65
CC(C)CCn1c(SCC(=O)Nc2ccccc2C(F)(F)F)nc2nccnc2c1=O,"Phosphatidylinositol 4-kinase beta (PI4KB, Homo sapiens, UniProt Q9UBF8)","enzyme activity, inhibitor",10 µM,< 20
O=Cc1c[nH]c2ccccc12,XDH,"enzyme activity, inhibitor, absorbance",200 µg/mL,13.1
CCCCCC1CC(=O)c2cc(C)cc(C)c2O1 (stereo not drawn),SIRT1,"enzyme activity, inhibitor, fluorescence",200 µM,3.2
COc1cc(-c2cc(-c3ccc(N4CCNCC4)cc3)cnc2N)cc(OC)c1OC,"Platelet-derived growth factor receptor alpha (PDGFRA, Homo sapiens, UniProt P16234, D842V)","enzyme activity, inhibitor",1 µM,90
CCCCCCCCCCCCNC(=O)NCCCC[C@H](NS(C)(=O)=O)C(=O)N[C@H](C)C(=O)N[C@@H](CCCNC(=N)N)C(N)=O,SIRT1,"enzyme activity, inhibitor",10 µM,38
NC(CCNC(=O)c1ccccc1)C(=O)O (stereo not drawn),SLC7A5,"transporter uptake, inhibitor, radiometric",200 µM,8.6
CCCCCCCC1CC(=O)c2cc(Cl)cc(Br)c2O1 (stereo not drawn),SIRT1,"enzyme activity, inhibitor, fluorescence",200 µM,7.5
O=C(COc1ccc2cc(C(=O)Nc3ccccc3)ccc2c1)NCc1ccc(O)c(O)c1,"Signal transducer and activator of transcription 5B, SH2 (STAT5B, Homo sapiens, UniProt P51692)","ligand displacement, FP",100 µM,-2
CCCCCC=CCOc1ccc(-c2noc([C@@H]3CCCN3C(=N)N)n2)cc1C(F)(F)F (mixture of isomers),SPHK2,"enzyme activity, inhibitor, radiometric",0.3 µM,40
N[C@@H](Cc1ccc(OC(=O)c2ccccc2)cc1)C(=O)O,SLC7A5,"transporter uptake, inhibitor, radiometric",200 µM,49
OCCc1ccc(O)c(O)c1,XDH,"enzyme activity, inhibitor, absorbance",200 µg/mL,12.5
CC(C)(C)c1ccc(CCc2ccc(-c3noc([C@@H]4CCCN4C(=N)N)n3)cc2C(F)(F)F)cc1,SPHK2,"enzyme activity, inhibitor, radiometric",0.3 µM,71
CCCCCC1CC(=O)c2cc(Cl)ccc2O1 (stereo not drawn),SIRT1,"enzyme activity, inhibitor, fluorescence",200 µM,2.7
O=C(CO)c1ccc(O)c(O)c1,XDH,"enzyme activity, inhibitor, absorbance",100 µg/mL,20
O=C(CSc1nc2nccnc2c(=O)n1CCc1ccccc1)Nc1nccs1,SPHK2,"enzyme activity, inhibitor",10 µM,0
N=C(N)N1CCC[C@H]1c1nc(-c2ccc(CCC3CC3)c(C(F)(F)F)c2)no1,SPHK2,"enzyme activity, inhibitor, radiometric",0.3 µM,32
CN(C)C1CCN(CC#Cc2nn(C3CCCC3)c3nc(NCc4ccccc4)ncc23)C1 (stereo not drawn),"Protein kinase C theta type (PRKCQ, Homo sapiens, UniProt Q04759)","enzyme activity, inhibitor, FRET",10 µM,13
CCCC=CCOc1ccc(-c2noc([C@@H]3CCCN3C(=N)N)n2)cc1C(F)(F)F,SPHK2,"enzyme activity, inhibitor, radiometric",0.3 µM,28
O=C1CC(CCNC(=S)NCCCC[C@H](NS(=O)(=O)c2cccc(F)c2)C(=O)N[C@@H](Cc2c[nH]c3ccccc23)C(=O)NC2CCC2)=NO1,SIRT1,"enzyme activity, inhibitor",10 µM,22
NC(CCOC(=O)c1ccccc1)C(=O)O (stereo not drawn),SLC7A5,"transporter uptake, inhibitor, radiometric",200 µM,11
CCCCCC1CC(O)c2cc(Cl)cc(Br)c2O1 (stereo not drawn),SIRT1,"enzyme activity, inhibitor, fluorescence",200 µM,-5.5
[H]/N=C(\N)N1CCC[C@H]1c1nc(-c2ccc(OCC=CCCCC)c(C(F)(F)F)c2)no1,SPHK2,"enzyme activity, inhibitor, radiometric",0.3 µM,48
N[C@@H](Cc1cccc(OC(=O)c2ccccc2)c1)C(=O)O,SLC7A5,"transporter uptake, inhibitor, radiometric",200 µM,100
CNC(=O)c1cc(Oc2ccc(NC(=O)Nc3ccc(Cl)c(C(F)(F)F)c3)cc2)ccn1,"Platelet-derived growth factor receptor alpha (PDGFRA, Homo sapiens, UniProt P16234)","enzyme activity, inhibitor",10 µM,95
CCCCCCCCCCCCNC(=S)NCCCC[C@H](NC(=O)OCc1ccccc1)C(=O)N[C@@H](Cc1c[nH]c2ccccc12)C(=O)N[C@@H](CCC(=O)O)C(N)=O,SIRT1,"enzyme activity, inhibitor",1 µM,28
O=C(NC1CCC1)[C@H](Cc1c[nH]c2ccccc12)NC(=O)[C@H](CCCCNC(=S)NCCc1nnn[nH]1)NS(=O)(=O)c1cccc(F)c1,SIRT1,"enzyme activity, inhibitor",1 µM,7
CCCCCCCCCCCCNC(=S)NCCCC[C@H](NC(=O)C1CCCCC1)C(=O)N[C@H](C)C(=O)N[C@@H](CCCNC(=N)N)C(N)=O,SIRT1,"enzyme activity, inhibitor",1 µM,44
O=C1C=C(c2ccc(O)c(O)c2)CO1,XDH,"enzyme activity, inhibitor, absorbance",100 µg/mL,17.2
C[C@@H](NC(=O)[C@H](CCCCNC(=O)C(F)(F)F)NS(C)(=O)=O)C(=O)N[C@@H](CCCNC(=N)N)C(N)=O,SIRT1,"enzyme activity, inhibitor",100 µM,14
O=C1CC(CCc2ccccc2)Oc2c(Br)cc(Cl)cc21 (stereo not drawn),SIRT1,"enzyme activity, inhibitor, fluorescence",200 µM,6.9
CCCCCCCCCCCCNC(=S)NCCCC[C@H](NC(=O)OCc1ccccc1)C(=O)N[C@@H](Cc1c[nH]c2ccccc12)C(=O)N[C@@H](CCCCN)C(N)=O,SIRT1,"enzyme activity, inhibitor",10 µM,71
[H]/N=C(\N)N1CCC[C@H]1c1nc(-c2ccc(OCC=Cc3ccccc3C(F)(F)F)c(C(F)(F)F)c2)no1,SPHK2,"enzyme activity, inhibitor, radiometric",0.3 µM,0
O=C(c1ccc(F)cc1)N(Cc1ccccc1)C1CCCCC1,"Alpha-1B adrenergic receptor (Adra1b, Rattus norvegicus, UniProt P15823)",cell-free assay,10 µM,4
CCCCCCCCCCCCNC(=S)NCCCC[C@H](NC(=O)OCc1ccccc1)C(=O)N[C@@H](Cc1c[nH]c2ccccc12)C(=O)N[C@@H](CC(N)=O)C(N)=O,SIRT1,"enzyme activity, inhibitor",10 µM,29
